This is a sample that favours compounds with a hit; in the whole collection about 0.58% have one here.
OXTR potentiate: potentiators of human oxytocin receptor; activation, % at 3 µM; CHO-OTR cells, Fluo-8 calcium fluorescence, potentiator mode; 0% = oxytocin EC15, 100% = EC100; P30559; 320,000 tested, 0.061% active;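 active = activation above that plate's cutoff, the mean activation of tested compounds plus 3 SD, cut at about 6.6% in these data, passing the limit was not always enough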
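Measured by – Fluo-8 calcium dye fluorescence · Test system – human OTR in CHO cells · Dosing – one concentration, 3.0 µM compound · Controls – EC15 oxytocin alone as 0%, 75 nM oxytocin as 100% · Evaluation – normalized max/min fluorescence ratio, % activation · Timing – 6 min pre-incubation, 100 s read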
zfTRPN1 agonist: activates the zebrafish TRPN1 channel; HEK293 zebrafish TRPN1-YFP, Fluo-8 calcium fluorescence; 100% = response to 87 µM carbachol; activation, % at 3 µM; 220,000 tested, 0.18% active; AID 1424;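 active = activation above its plate's cutoff, the mean activation of test wells on that plate plus 3 SD, cut at about 19% in these data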
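Assay system: Zebrafish TRPN1-YFP in HEK293 cells | Incubation: Dye loading 1 h at 37 °C, then 30 min room temperature | Measured by: Kinetic Fluo-8 fluorescence, ex 470-495, em 515-575 nm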
V1aR counter: counter-screen for oxytocin receptor agonists: human V1a receptor agonists | CHO-V1R cells, Fluo-8 calcium fluorescence, agonist mode; 0% DMSO, 100% 3 nM vasopressin | 320,000 tested, 0.25% active | activation, % at 3 µM | P37288;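 active = activation above the mean activation of all tested compounds plus 3 SD, per screening run, cut at about 20% in these data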;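 note: signal is peak over basal fluorescence ratio across a 100 second FLIPR read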
Target sequence (P37288 whole entry, looked up): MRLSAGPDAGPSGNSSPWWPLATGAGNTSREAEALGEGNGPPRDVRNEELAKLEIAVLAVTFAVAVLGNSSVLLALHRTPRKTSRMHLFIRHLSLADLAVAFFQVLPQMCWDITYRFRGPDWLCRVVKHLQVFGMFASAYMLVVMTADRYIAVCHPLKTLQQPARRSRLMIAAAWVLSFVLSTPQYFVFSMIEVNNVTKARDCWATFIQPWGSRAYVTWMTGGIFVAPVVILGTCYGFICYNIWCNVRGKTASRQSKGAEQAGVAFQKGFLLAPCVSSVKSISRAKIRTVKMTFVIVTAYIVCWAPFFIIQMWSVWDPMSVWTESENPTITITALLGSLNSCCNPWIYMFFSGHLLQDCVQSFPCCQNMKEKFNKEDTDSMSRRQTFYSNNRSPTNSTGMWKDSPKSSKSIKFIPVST
OXTR agonist: human OXTR agonism. P30559. CHO-OTR cells, Fluo-8 calcium fluorescence; normalized: DMSO 0%, oxytocin 100%. activation, % at 3 µM. 320,000 tested, 0.32% active;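 active = activation above the mean of all tested compounds plus 3 SD, cutoff set per screening run, cut at about 20% in these data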;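 note: peak over basal fluorescence ratio from a 100 s FLIPR kinetic read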
TRPML3 ag: agonists of human TRPML3 channel. activation, % at 3 µM. Q8TDD5. HEK293 TRPML3-YFP, Fluo-8 calcium fluorescence; 100% = the carbachol control signal. 220,000 tested, 0.29% active;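 active = activation above its plate's cutoff, the mean activation of the plate's test wells plus 3 SD, cut at about 12% in these data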
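Test system: TRPML3-YFP stable HEK293 cells. Doses: single point at 3 µM. Incubation: dye loading 1 h 37 °C then 30 min ambient, 125 s read. Signal: Fluo-8 calcium dye fluorescence, ex 470-495, em 515-575 nm. Measure: percent activation from peak-to-basal fluorescence ratio, scaled between DMSO and carbachol.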
Large screens that a line does not name were inactive; ! = not confirmed by another sample.

Cn1c(CN2CCCCC2)nc2cc(NS(=O)(=O)c3ccc(Cl)cc3)ccc21	V1aR counter 32, OXTR agonist 34
CCOc1ccc(N2C(=O)C(=O)/C(=C(/O)c3ccccc3)C2c2ccccc2[N+](=O)[O-])cc1 (stereo not drawn)	none
CCN1C/C(=C/c2ccc(N3CCOCC3)cc2)C(=O)/C(=C/c2ccc(N3CCOCC3)cc2)C1	V1aR counter 22, OXTR agonist 26
CC(C)C[C@H]1CN=C(Nc2ccccc2)N1CCc1cccc(F)c1	V1aR counter 73, OXTR agonist 51 (no result: zfTRPN1 agonist, TRPML3 ag)
Cc1ccc(/C=C2\CCC3=C2OC(N)=C(C#N)C3c2ccc(C)cc2)cc1 (stereo not drawn)	V1aR counter 43, OXTR agonist 23
O=C(Nc1ccc(C(=O)NCCCN2CCCCC2)cc1)C1=CSCCO1	none (no result: zfTRPN1 agonist, TRPML3 ag)
CC(C)(C)N(NC(=O)c1ccccc1)C(=O)c1ccc(C(=O)N(NC(=O)c2ccccc2)C(C)(C)C)cc1	none
NC(=O)c1ccccc1NC(=O)c1ccccc1Cl	none
CC(NC(=O)Nc1nnc(C(F)(F)F)s1)(C(F)(F)F)C(F)(F)F	zfTRPN1 agonist 25.8, TRPML3 ag 21.2
O=C1c2cccc3c(N4CCCCC4)ccc(c23)C(=O)N1c1ccccn1	V1aR counter 40, OXTR agonist 42
O=C(COC(=O)c1ccccc1)Nc1ncc([N+](=O)[O-])s1	none (no result: zfTRPN1 agonist, TRPML3 ag)
CCCCNc1cc(C)nc(NCc2ccccc2)n1	V1aR counter 27, OXTR agonist 30
CN(CCC#N)C(=O)CC(Cc1ccccc1)C1CCOC(C)(C)C1 (stereo not drawn)	none
CCN1/C(=C/c2ccc3cc(C)ccc3[n+]2CC)Sc2ccccc21	zfTRPN1 agonist 83.4, V1aR counter 32.0, OXTR agonist 30.3, TRPML3 ag 29.9
OCCCc1nc2n(n1)C(c1ccccc1)C=C(c1ccc(F)cc1)N2 (stereo not drawn)	none
O=C(Nc1ccccc1)Nc1ncc([N+](=O)[O-])s1	zfTRPN1 agonist 22, TRPML3 ag 17 (no result: OXTR potentiate, V1aR counter, OXTR agonist)
COC(=O)C(/C=N/OCc1ccc([N+](=O)[O-])cc1)NC(=O)c1cccc(Cl)c1 (stereo not drawn)	zfTRPN1 agonist 20, V1aR counter 38, OXTR agonist 32
C#CCOCCOCCOCCNc1nc(N2CCN(C(=O)CCCCCCCCCCNC(=O)[C@H]([C@@H](C)CC)n3cc(CCCCCN)nn3)CC2)nc(N2CCN(C(=O)CCCCCCCCCCNC(=O)[C@H](CO)n3cc(CCCCCN)nn3)CC2)n1	V1aR counter 46, OXTR agonist 22 (no result: zfTRPN1 agonist, TRPML3 ag)
CC(C)(C)C(=O)NC(=S)NNC(=O)C(c1ccccc1)c1ccccc1	zfTRPN1 agonist 167.6, V1aR counter 126.8, OXTR agonist 89.0, TRPML3 ag 113.7
COc1ccc2ccccc2c1/C=N/NC(=O)c1cccc(Br)c1	none
c1cc2c3c(cccc3c1)NC1(CCCCCC1)N2	none
Cc1ccc(Nc2cc(C)nc3nc(C)nn23)cc1	OXTR potentiate 12
Cc1cccc(N(CC(=O)N/N=C/c2cc([N+](=O)[O-])ccc2Cl)S(C)(=O)=O)c1C	none
CC(NS(=O)(=O)c1ccc2c(c1)c(=O)n(C)c(=O)n2C)C(=O)NC1CCCCC1 (stereo not drawn)	none (no result: zfTRPN1 agonist, TRPML3 ag)
COc1ccc(CC(=O)Nc2nccs2)cc1S(=O)(=O)N1CCOCC1	none (no result: zfTRPN1 agonist, TRPML3 ag)
CCOCc1nnc(NC(=O)C2c3ccccc3Oc3ccccc32)s1	V1aR counter 22, OXTR agonist 30
CCN1/C(=C/c2ccc3cc(C)ccc3[n+]2CC)Sc2cc(C)c(C)cc21	zfTRPN1 agonist 49.0, TRPML3 ag 20.3 (no result: OXTR potentiate, V1aR counter, OXTR agonist)
O=C(Cc1ccc([N+](=O)[O-])cc1)N1N=C(c2ccncc2)CC1(O)C(F)(F)F (stereo not drawn)	none
COc1ccc(Nc2nc(N)nc(CSc3nncn3C)n2)cc1	none
COc1ccc(/C=N/NC(=O)c2nnn(-c3nonc3N)c2-c2cccs2)cc1OC	none (no result: zfTRPN1 agonist, TRPML3 ag)

Screening data (PubChem)
